Test results reported in publication PMC9313898 (Journal of Thrombosis and Haemostasis, 2022).
Entries after “also recorded” stand apart in the source; their conditions may differ.

Key:
[1] = cited from earlier work
APTT in rabbit plasma [2] = assay: Ex vivo APTT in the rabbit liver-injury model
[3] = system: New Zealand White rabbits; assay: Rabbit liver-injury bleeding model; format: in vivo
In short: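 Male New Zealand White rabbits (2.5–3.3 kg) were anaesthetised with ketamine/xylazine and kept at 37°C. A 1 × 1 cm triangular wedge was cut from the liver edge. Pre‑weighed swabs were applied at 30‑s intervals for up to 30 min to give bleeding time and blood loss.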

PT in rabbit plasma = assay: Ex vivo PT in the rabbit liver-injury model
APTT in pig plasma = assay: APTT clotting time in pig plasma; format: biochemical; conditions: mean, n = 2–9
In short: (§1)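 Plasma came from untreated donor animals, collected into citrate, centrifuged at 2500 ×g for 20 min at 4°C, and stored at −20°C. Plasma was incubated with test compound (0–37.5 µM) for 3 min at 37°C, then with kaolin/cephalin APTT reagent for 3 min. Clotting was started with 0.025 M CaCl₂ and timed on an automated coagulometer. EC₁₅₀ is the concentration giving a 1.5‑fold APTT increase.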

[4] = system: New Zealand White rabbits; assay: Arterio-venous shunt model in rabbits, prevention protocol; format: in vivo; conditions: rabbit AV shunt; for Thrombus weight: mean (± SEM), control 14.8 (± 2) mg
In short: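 Male New Zealand White rabbits (2.7–3.0 kg) were anaesthetised with ketamine/xylazine (i.m. bolus, then ear‑vein infusion). A shunt joined the right carotid artery to the left jugular vein through a 4 cm polyethylene tube holding a 6 cm nylon‑wire loop. An i.v. bolus (0.3, 1 or 3 mg/kg) was given 10 min before opening. After 15 min the wire and thrombus were removed and weighed.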

PT in human plasma = assay: Prothrombin time in human plasma; format: biochemical; conditions: 0–37.5 µM
In short: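 Human citrated plasma (pooled volunteer plasma or purchased) was incubated with test compound (0–37.5 µM) for 3 min at 37°C. It was then mixed with thromboplastin, and clotting time was measured at 37°C on an automated coagulometer.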

[5] = system: New Zealand White rabbits; assay: Arterio-venous shunt model in rabbits, intervention protocol; format: in vivo; conditions: rabbit AV shunt
In short: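 Anaesthetised male New Zealand White rabbits (2.7–3.0 kg, ketamine/xylazine) carried a carotid‑artery to jugular‑vein shunt: a 4 cm polyethylene tube with a 6 cm nylon‑wire loop. Test compound was given as an i.v. bolus (1 or 5 mg/kg) via the femoral vein 10 min after the shunt was opened. The shunt ran 30 min, then the wire and attached thrombus were weighed.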

[6] = system: New Zealand White rabbits; assay: Arterial thrombosis; format: in vivo; conditions: rabbit carotid artery FeCl2
[7] = system: New Zealand White rabbits; assay: Venous thrombosis; format: in vivo; conditions: rabbit jugular vein FeCl2
In short: (§2)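 Male New Zealand White rabbits (2.7–3.0 kg) were anaesthetised with ketamine/xylazine, with the femoral artery and vein cannulated. Thirty min after i.v. dosing, the jugular vein was exposed to FeCl₂ (13% in 100 µl water) on filter paper for 5 min. After a further 30 min the injured vein was excised and the thrombus weighed. Ear bleeding time was recorded as the time bleeding stopped.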

FXIa [8] = molecular target: T1, FXIa (Oryctolagus cuniculus, UniProt G1SSQ6); assay: Ex vivo FXIa activity in the AV shunt model; conditions: rabbit AV shunt; preventative and interventional iv treatment
T1 sequence (G1SSQ6 19-624): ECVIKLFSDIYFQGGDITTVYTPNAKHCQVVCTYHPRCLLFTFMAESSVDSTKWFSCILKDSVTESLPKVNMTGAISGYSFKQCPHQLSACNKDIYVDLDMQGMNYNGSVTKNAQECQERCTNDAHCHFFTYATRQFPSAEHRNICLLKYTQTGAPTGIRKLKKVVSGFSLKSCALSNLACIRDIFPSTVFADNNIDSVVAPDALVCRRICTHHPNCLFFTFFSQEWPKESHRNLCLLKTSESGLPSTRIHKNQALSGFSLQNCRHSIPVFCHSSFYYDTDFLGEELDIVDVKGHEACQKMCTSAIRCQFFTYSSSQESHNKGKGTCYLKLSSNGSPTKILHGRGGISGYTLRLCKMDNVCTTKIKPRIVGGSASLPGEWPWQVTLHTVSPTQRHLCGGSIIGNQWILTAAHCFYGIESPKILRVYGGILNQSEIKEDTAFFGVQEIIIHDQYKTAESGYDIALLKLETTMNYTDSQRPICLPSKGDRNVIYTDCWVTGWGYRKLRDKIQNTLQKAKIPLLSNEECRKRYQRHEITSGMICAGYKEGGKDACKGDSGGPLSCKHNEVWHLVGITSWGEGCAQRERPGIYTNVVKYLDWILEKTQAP

APTT in dog plasma = assay: APTT clotting time in dog plasma; format: biochemical; conditions: mean, n = 2–9
In short: as §1

FXIa [9] = molecular target: T1, FXIa; assay: Ex vivo FXIa inhibition in the arterial FeCl2-injury rabbit model; conditions: mean (± SD) vs control group
In short: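 Anaesthetised male New Zealand White rabbits received oral test compound in the arterial FeCl₂‑injury model. Citrated blood was drawn at the start of the thrombosis experiment, centrifuged at 2500 ×g for 10 min at 4°C, and stored at −20°C. FXIa activity was measured by kaolin/cephalin activation (3 min, 37°C), then 400 µM AMC substrate plus 5.6 µM kallikrein inhibitor. The fluorescence slope over the first 5 min was compared with controls.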

APTT in rabbit plasma [10] = assay: APTT clotting time in rabbit plasma; format: biochemical; conditions: mean, n = 2–9
In short: as §1

[11] = system: APTT in plasma of monkeys; assay: APTT clotting time in monkey plasma; format: biochemical
[12] = system: New Zealand White rabbits; assay: Ear bleeding time in the venous FeCl2-injury rabbit model; format: in vivo; conditions: asundexian 0.6, 2, or 6 mg/kg iv, any dose group
In short: as §2

[13] = system: New Zealand White rabbits; assay: Ear bleeding time in the AV shunt model, prevention protocol; format: in vivo; conditions: rabbit AV shunt, any dose (0.3, 1, 3 mg/kg iv) or time point
[14] = system: New Zealand White rabbits; assay: Ear bleeding time in the arterial FeCl2-injury rabbit model; format: in vivo
[15] = system: APTT in guinea pig plasma; assay: APTT clotting time in guinea pig plasma; format: biochemical; conditions: mean, n = 2–9
In short: as §1

APTT in rat plasma = assay: APTT clotting time in rat plasma; format: biochemical; conditions: mean, n = 2–9
In short: as §1

APTT in mouse plasma = assay: APTT clotting time in mouse plasma; format: biochemical; conditions: mean, n = 2–9
In short: as §1

[16] = system: New Zealand White rabbits; assay: Gum bleeding time in rabbits; format: in vivo; conditions: rabbit; intravenous asundexian
In short: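 Male New Zealand White rabbits (2.7–3.0 kg) were under ketamine/xylazine anaesthesia during the arterial FeCl₂‑injury thrombosis experiment. Test compound was given i.v., alone or with aspirin plus ticagrelor. Ear bleeding time and, by an equivalent technique, gum‑mucosa bleeding time were recorded as the time at which bleeding stopped.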

[17] = dabigatran high dose (1 mg/kg iv)
[18] = dabigatran low dose (0.3 mg/kg iv)
[19] = apixaban 1 mg/kg iv + aspirin + ticagrelor
[20] = apixaban 3 mg/kg iv + aspirin + ticagrelor

Osocimab: fully human IgG1 antibody targeting coagulation factor XIa
mean elimination half-life [1]: 30 to 44 days

[H]/N=C(/N)c1ccc(NCc2nc3cc(C(=O)N(CCC(=O)O)c4ccccn4)ccc3n2C)cc1 [dabigatran, reference compound]
APTT increase (APTT in rabbit plasma [2]; [17]): 2.2 fold | APTT increase (APTT in rabbit plasma [2]; [18]): 1.4 fold | Increase of bleeding time vs controls ([3]; dabigatran 0.3 mg/kg iv, control mean 5.7 min (340 s)): approximately 5 fold | Bleeding time ([3]; dabigatran 1 mg/kg iv, maximum observation period 30 min): > 30 min | PT increase (PT in rabbit plasma; [17]): 1.7 fold | PT increase (PT in rabbit plasma; [18]): 1.1 fold

CC[C@@H](C(=O)Nc1ccc(C(N)=O)c(F)c1)n1cc(OC)c(-c2cc(Cl)ccc2-n2cc(C(F)(F)F)nn2)cc1=O [asundexian]
APTT prolongation, EC150 (APTT in pig plasma): 0.51 µM | Thrombus weight reduction vs control ([4]; 0.3 mg/kg iv): 14% | Thrombus weight reduction vs control ([4]; 1 mg/kg iv, P < .01): 59% | Thrombus weight ([4]; 1 mg/kg iv): 6.1 (± 0.9) mg | Thrombus weight reduction vs control ([4]; 3 mg/kg iv, P < .001): 71% | Thrombus weight ([4]; 3 mg/kg iv): 4.3 (± 0.5) mg | APTT increase (APTT in rabbit plasma [2]; asundexian high dose (12 mg/kg iv)): 2.3 fold | APTT increase (APTT in rabbit plasma [2]; asundexian low dose (6 mg/kg iv)): 1.7 fold | Effect on PT (PT in human plasma): little to no effect | Thrombus weight reduction vs control ([5]; 1 mg/kg iv, P < .05): 33% | Thrombus weight reduction vs control ([5]; 5 mg/kg iv, P < .001): 62% | Thrombus weight ([5]; 5 mg/kg iv, mean (± SEM), control 36.7 (± 3.2) mg): 14.0 (± 3.5) mg | Thrombus weight reduction vs control ([6]; asundexian 0.6 mg/kg iv bolus): 25% | Additional reduction in thrombus weight on top of aspirin and ticagrelor ([6]; asundexian 2 mg/kg iv + aspirin + ticagrelor): 32% | Additional reduction in thrombus weight on top of aspirin and ticagrelor ([6]; asundexian 6 mg/kg iv + aspirin + ticagrelor): 70% | Additional reduction in thrombus weight on top of aspirin and ticagrelor ([6]; asundexian 12 mg/kg iv + aspirin + ticagrelor): 98% | Thrombus weight reduction vs control ([6]; asundexian 20 mg/kg iv bolus): 88% | Thrombus weight reduction vs control ([6]; oral 10 mg/kg, 2 h before, P < .05): 30% | Thrombus weight reduction vs control ([6]; oral 30 mg/kg, 2 h before, P < .001): 91% | Thrombus weight reduction vs control ([7]; asundexian 0.6 mg/kg iv): 25% | Thrombus weight reduction vs control ([7]; asundexian 2 mg/kg iv): 74% | Thrombus weight reduction vs control ([7]; asundexian 6 mg/kg iv): 90% | Ex vivo FXIa activity (FXIa [8]): reduced FXIa activity | Bleeding time vs controls ([3]; asundexian 6 and 12 mg/kg iv): neither 6 nor 12 mg/kg asundexian led to any significant effect; also recorded: no significant effect | Blood loss vs controls ([3]; asundexian 6 and 12 mg/kg iv): neither 6 nor 12 mg/kg asundexian led to any significant effect; also recorded: no significant effect | APTT prolongation, EC150 (APTT in dog plasma): 1.59 µM | Reduction of FXIa activity ex vivo (FXIa [9]; oral 10 mg/kg): 17% (± 22%) | Reduction of FXIa activity ex vivo (FXIa [9]; oral 30 mg/kg): 44% (± 29%) | APTT prolongation, EC150 (APTT in rabbit plasma [10]): 1.50 µM | Effect on APTT [11]: prolonged | Ear bleeding time [12]: No ear bleeding time prolongation | Bleeding times following ear incision [13]: not prolonged | Effect on PT (PT in rabbit plasma; asundexian 6 and 12 mg/kg iv): no effect | Ear bleeding time vs aspirin and ticagrelor alone ([14]; asundexian iv + aspirin + ticagrelor): did not further increase | Ear bleeding time vs control ([14]; oral asundexian 10 mg/kg and 30 mg/kg): no prolongation | Ear bleeding time vs control ([14]; prophylactic intravenous asundexian 0.6-20 mg/kg): no increase | APTT prolongation, EC150 [15]: 2.13 µM | APTT prolongation, EC150 (APTT in rat plasma): >12.5 µM | APTT prolongation, EC150 (APTT in mouse plasma): >12.5 µM | Gum bleeding time [16]: no increase

COc1ccc(-n2nc(C(N)=O)c3c2C(=O)N(c2ccc(N4CCCCC4=O)cc2)CC3)cc1 [apixaban, 1‐(4‐methoxyphenyl)‐7‐oxo‐6‐(4‐(2‐oxopiperidin‐1‐yl)phenyl)‐4,5,6,7‐tetrahydro‐1H ‐pyrazolo[3,4‐c]pyridine‐3‐carboxamide, reference compound]
Additional reduction in thrombus weight on top of aspirin and ticagrelor [6, 19]: 46% | Additional reduction in thrombus weight on top of aspirin and ticagrelor [6, 20]: 83% | Increase of ear bleeding time vs aspirin and ticagrelor alone [14, 19]: 2.8 fold | Increase of ear bleeding time vs aspirin and ticagrelor alone [14, 20]: 6.6 fold

O=C(NC[C@H]1CN(c2ccc(N3CCOCC3=O)cc2)C(=O)O1)c1ccc(Cl)s1 [rivaroxaban, reference compound]
Thrombus weight reduction (mean) ([6]; rivaroxaban iv 0.08 mg/kg +0.09 mg/kg/hour): 51% | Thrombus weight reduction (mean) ([6]; rivaroxaban iv 0.24 mg/kg +0.27 mg/kg/hour): 77% | Ear bleeding time vs control ([14]; rivaroxaban iv bolus + infusion, significant for the higher dose): prolonged

B1: abelacimab: FXI antibody, dual inhibitor of factor XI and factor XIa (antibody, chains of the INN, looked up, V domains shown)
VH: QVQLLESGGGLVQPGGSLRLSCAASGFTFSTAAMSWVRQAPGKGLEWVSGISGSGSSTYYADSVKGRFTISRDNSKNTLYLQMNSLRAEDTAVYYCARELSYLYSGYYFDYWGQGTLVTVSS
VL: QSVLTQPPSASGTPGQRVTISCSGSSSNIGSNDVSWYQQLPGTAPKLLIYKNYNRPSGVPDRFSGSKSGTSASLAISGLQSEDEADYYCSAWDQRQFDVVFGGGTKLTVL
elimination half-life [1]: 25 to 30 days
